Measurements taken from PubChem BioAssay AID743256 (The Scripps Research Institute Molecular Screening Center, 2014).
Screen size: about 2,900 compounds; about 1,300 (45%) were called active.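 How the source made its calls: active means mean inhibition over the triplicate runs exceeds the activity threshold set in the earlier primary screen (cut at about 20% in these data); inactive means the rest.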 The set was probably picked from earlier hits. These entries were drawn from the full list.

Target: Disintegrin and metalloproteinase domain-containing protein 10 (Homo sapiens) (UniProt O14672)
Sequence (O14672 214-748 limits assumed): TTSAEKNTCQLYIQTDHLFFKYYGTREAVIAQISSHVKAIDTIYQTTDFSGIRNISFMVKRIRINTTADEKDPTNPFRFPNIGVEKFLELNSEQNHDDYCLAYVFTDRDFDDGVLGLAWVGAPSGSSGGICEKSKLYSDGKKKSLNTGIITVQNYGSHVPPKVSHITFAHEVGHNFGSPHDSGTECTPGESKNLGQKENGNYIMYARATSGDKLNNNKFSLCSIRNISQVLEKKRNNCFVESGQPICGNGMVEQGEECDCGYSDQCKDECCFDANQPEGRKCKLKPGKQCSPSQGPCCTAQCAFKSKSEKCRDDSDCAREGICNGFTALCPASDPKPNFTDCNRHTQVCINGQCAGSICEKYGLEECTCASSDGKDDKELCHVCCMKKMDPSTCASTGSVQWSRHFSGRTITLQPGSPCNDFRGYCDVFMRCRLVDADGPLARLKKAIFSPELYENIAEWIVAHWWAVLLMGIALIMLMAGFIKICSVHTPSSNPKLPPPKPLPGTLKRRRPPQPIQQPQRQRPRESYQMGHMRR
Test: blockers of ADAM10 peptide cleavage – biochemical, FRET, human ADAM10, counter-screen for ADAM17 exosite inhibitor project (AID 743256);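 further: 0% = DMSO wells and 100% = marimastat wells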
Conditions: recombinant ADAM10, EDANS/DABCYL FRET peptide cleavage, 3 h; at 6.95 µM; hits give high values
Outline: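 Test system – ADAM10 · Amount – enzyme 2X stock at 20 nM · Read-out – percent inhibition scaled between DMSO and marimastat control wells · Compound dosing – one dose · Measured by – FRET fluorescence readout · Timing – Compound–enzyme preincubation 30 min, then 3 h substrate cleavage, both 25 °C · Control set – 1 µM marimastat (high) and DMSO (low)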

| SMILES | inhibition |
| --- | --- |
| COc1ccc(C(N)c2csc(NC(=O)Nc3cccc(C(F)(F)F)c3)n2)cc1 (centres undefined) | 14.4% (inactive) |
| O=C(NCc1ccccc1)C1=C[C@@H](c2ccc(C(F)(F)F)cc2)C[C@@H](OCc2ccc(CO)cc2)O1 | 44.5% (active) |
| COc1ccc(C(=O)NN2C(=O)C3C(c4ccccc4)C=CC(c4ccccc4)C3C2=O)cc1 (centres undefined) | 25.6% (active) |
| S=C(NCc1ccc(Cl)cc1)NC12CC3CC(CC(C3)C1)C2 | 22.6% (active) |
| CC1(C)C=Cc2c(ccc3c2OC[C@@H](c2ccc(O)cc2O)C3)O1 | 24.2% (active) |
| Cc1ccc(/C=N/NC(=O)CSc2nc3ccccc3o2)cc1 | 5.15% (inactive) |
| COc1cc(NC(=O)CCS(=O)(=O)c2ccc3c(c2)oc(=O)n3C)cc(OC)c1 | 11.3% (inactive) |
| O=C1NC(=O)C(c2ccc(Cl)cc2)N1 (centres undefined) | 6.62% (inactive) |
| COc1ccc(S(=O)(=O)N2CCCCC2)cc1Br | 10.7% (inactive) |
| O=C(CC1SC(=Nc2ccccc2)N(Cc2ccccn2)C1=O)Nc1cccc(Cl)c1 (centres undefined) | 35% (active) |
| COc1cccc(NC(=O)C2C(c3ccccc3)C2(Cl)Cl)c1 (centres undefined) | 34.2% (active) |
| COc1ccc(-c2ccc(CN3C(CC(C)C)C(=O)N(Cc4cn(CC5CCCCC5)nn4)CCS3(=O)=O)cc2)cc1 (centres undefined) | 26.9% (active) |
| CCOC(=O)c1c(Cc2ccc(Cl)cc2)c[nH]c1C | 19.5% (inactive) |
| CCCCCC(=O)N1C[C@H](O)[C@@H](n2cc(COC(=O)c3ccccc3)nn2)C[C@@H]1c1ccc(C)cc1 | 22.1% (active) |
| CCCn1nc(C(=O)NNC(=O)CSCC(=O)Nc2cc(C)on2)c2ccccc2c1=O | -0.39% (inactive) |
| C[C@@H]1CN([C@H](C)CO)C(=O)c2cc(-c3ccc(F)cc3)cnc2O[C@H]1CN(C)C(=O)c1ccc(F)cc1 | 12.7% (inactive) |
| O=C1[C@H]2[C@@H](c3ccc(C(F)(F)F)cc3)N[C@]3(CCCN(Cc4ccc(Br)cc4)C3=O)[C@H]2C(=O)N1Cc1ccccc1 | 32.2% (active) |

| SMILES | inhibition |
| --- | --- |
| CCCN(CC(=O)NC(=O)NC1CCCCC1)CC(=O)Nc1cc(Cl)ccc1Cl | 43.7% (active) |
| COc1ccc(S(=O)(=O)Nc2ccc(O)c(Sc3nc4ccccc4s3)c2)cc1 | 20.5% (active) |
| Cc1ccc(-c2nnc(SCC(=O)Nc3ccc(Oc4ccccc4)cc3)n2Cc2ccco2)cc1 | 30.9% (active) |
| COc1ccc(CC(N)c2csc(NC(=O)NC(c3ccccc3)c3ccccc3)n2)cc1 (centres undefined) | 5.76% (inactive) |
| O=C(CN1CCN(c2nc(-c3ccccc3)cs2)CC1)NCc1ccc2c(c1)OCO2 | 24.1% (active) |
| O=C(CSCc1ccc(Br)cc1)Nc1ccc(S(=O)(=O)N2CCCCCC2)cc1 | 23% (active) |
| Cc1ccc(OCc2nnc(SC/C=C/c3ccccc3)n2Cc2ccco2)cc1 | 18.7% (inactive) |
| C=CC(COCc1ccccc1)N(CC(=O)OC)S(=O)(=O)c1cc(Br)ccc1OC (centres undefined) | 13.2% (inactive) |
| O=C1/C(=C\c2ccsc2)NC(=S)N1c1ccccc1 | 10.1% (inactive) |
| N#C/C(=C/c1ccc(N2CCCCC2)o1)C(=O)NCCc1c[nH]c2ccccc12 | 23.4% (active) |
| COC(=O)N(C)C[C@@H]1OCc2cnnn2CCCC(=O)N([C@@H](C)CO)C[C@@H]1C | -8.98% (inactive) |
| CCN1C(=O)C(CC(=O)Nc2cc(C)ccc2C)SC1=Nc1ccc(S(N)(=O)=O)cc1 (centres undefined) | 5.34% (inactive) |
| NNC(=O)C1CCCn2c1nc1sc3c(c1c2=O)CCCC3 (centres undefined) | -9.79% (inactive) |
| COc1ccc(S(=O)(=O)N2CCN(C(C)C(=O)Nc3ccc(C(C)C)cc3)CC2)cc1 (centres undefined) | 20.5% (active) |
| COc1ccc(CC(=O)c2ccc(O)cc2O)cc1OC | 6.86% (inactive) |
| O=C(CSc1nnc(Nc2ccccc2)s1)Nc1cccnc1Cl | 10.6% (inactive) |
| CCOC(=O)c1cccc(NC(=O)CN(C)S(=O)(=O)c2ccc(-c3cocn3)s2)c1 | 4.04% (inactive) |
